FXN GAA850 act: increases GAA850 frataxin promoter reporter activity; HEK293 lucGAA850 FXN promoter luciferase reporter, 24 h; percent of 10 µM SAHA response; activation, % at 6 µM; 360,000 tested, 0.56% active; AID 540364;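 active = activation above the average of all compounds screened plus 3 SD, cutoff fixed separately per campaign, cut at about 7.5% in these data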;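 also: 0% = DMSO wells and 100% = 10 µM SAHA wells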
V-ATPase pH: yeast V-ATPase proton transport regulation by pHLuorin; S. cerevisiae, pHLuorin cytosolic pH fluorescence; response, % at 10 µM; 350,000 tested, 0.37% active; AID 504577; in the data active = response mostly above about 7.3%, no sharp cut-off; inactive = mostly below about 5.4%; also: actives read high
NR2E3 ag-1: activates human photoreceptor nuclear receptor NR2E3 | AID 2300 | inhibition of corepressor binding, % at 4.78 µM | 320,000 tested, 0.12% active | GST-NR2E3/biotin-RetCOR TR-FRET, 1536-well | Q9Y5X4;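 active = percent inhibition above the cutoff of mean plus 3 SD of all tested compounds, set per screening campaign, cut at about 20% in these data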;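 also: 0% = DMSO wells and 100% = biotin wells as full block of FRET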
Target sequence (Q9Y5X4 whole entry, looked up): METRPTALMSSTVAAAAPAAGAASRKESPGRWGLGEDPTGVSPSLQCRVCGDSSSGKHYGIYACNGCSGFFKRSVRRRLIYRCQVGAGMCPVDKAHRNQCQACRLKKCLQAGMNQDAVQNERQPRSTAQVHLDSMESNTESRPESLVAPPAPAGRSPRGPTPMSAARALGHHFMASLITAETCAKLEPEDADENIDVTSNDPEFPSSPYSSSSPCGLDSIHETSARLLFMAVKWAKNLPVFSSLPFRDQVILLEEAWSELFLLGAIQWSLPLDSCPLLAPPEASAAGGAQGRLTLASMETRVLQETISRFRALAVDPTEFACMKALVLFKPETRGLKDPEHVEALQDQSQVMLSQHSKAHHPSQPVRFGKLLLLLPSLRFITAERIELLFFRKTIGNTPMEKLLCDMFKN
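system = GST-tagged NR2E3 plus biotinylated RetCOR corepressor | input = 1.35 nM GST-NR2E3 | also added = 7 nM biotin-RetCOR | schedule = 5 h incubation at 4 °C | measured by = TR-FRET with europium anti-GST and streptavidin-D2, 340 nm excitation | read-out = percent loss of FRET ratio relative to control wells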
GalR3 antagonist: blocks the human galanin receptor 3. O60755. HEK293 GalR3-CNG cAMP membrane potential fluorescence; galR3 body fused to GalR1 C-terminus. inhibition, % at 3 µM. 360,000 tested, 0.44% active. AID 651719;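 active = inhibition above the screen-wide average plus 3 SD, cut at about 13% in these data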;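 also: forskolin and galanin both at EC90 stimulate the cells; cAMP rise reported by CNG channel membrane potential dye signal; 0% = forskolin plus galanin with DMSO and 100% = forskolin alone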
NR2E3 ag-2: human photoreceptor-specific nuclear receptor agonism | Q9Y5X4 | CHO-S Gal4-NCOR/VP16-NR2E3 two-hybrid, luciferase | inhibition of corepressor binding, % at 3.98 µM | 360,000 tested, 0.35% active;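 active = inhibition above the mean of all tested compounds plus 3 SD, cut at about 70% in these data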;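 also: 0% = DMSO with NR2E3 transfected cells and 100% = cells lacking NR2E3 construct; higher means lower luciferase signal from less NR2E3 corepressor binding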
HIV Env fusion: blocks HIV Env-driven cell-cell fusion; HeLa-JRFL Env/CEM21 cell fusion, luciferase; inhibition, % at 12.3 µM; 360,000 tested, 1.1% active;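 active = mean replicate inhibition score of at least 50 and every replicate individually at or above 50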;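 also: 0% = plate neutral controls and 100% = maraviroc near 300 nM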
* hit, by the source's call; . = no result shown; [ ] = remark or other dose. Only some compounds are listed: those with a hit (about 2.2% of all), similar ones and a draw of the others.

SMILES	FXN GAA850 act	V-ATPase pH	NR2E3 ag-1	GalR3 antagonist	NR2E3 ag-2	HIV Env fusion
CC(C)NC(=O)N1CC2(C1)[C@@H](c1ccccc1)[C@@H](CO)N2C(=O)C1CCCCC1	.	.	.	.	.	-34[16.7 µM]
Cc1cccc2sc(NNC(=O)c3cc(-c4cccs4)nc4ccccc34)nc12	-1	0	8	-5	-28	85*
COc1ccc(C(=O)CN2C(=O)c3ccccc3S2(=O)=O)cc1	-11	-1	-1	1	17	72*
C[C@H](CO)N1C[C@H](C)[C@@H](CN(C)S(=O)(=O)c2ccccc2)Oc2cc(C#Cc3ccncc3)ccc2S1(=O)=O	.	.	.	.	.	-2[16.7 µM]
Nc1nc(Cl)cc(N2CCC(c3cc(-c4ccc(Cl)cc4Cl)n[nH]3)CC2)n1	0	-1	6	-8	60	102*
COc1ccc(-c2cn(CC(=O)N3CCN(C)CC3)nn2)cc1OC	.	.	.	.	.	-4[16.7 µM]
CC=Cc1ccc2n(c1=O)C[C@H]1[C@H](CO)[C@@H](C(=O)NCc3ccc(F)cc3)N(Cc3cncnc3)[C@@H]21 (mixture of isomers)	.	.	.	.	.	3[16.7 µM]
CCOC(=O)CSc1nc2cc(C)cc(C)c2cc1C#N	2	1	-1	2	-2	.
CC=CCn1c(SCc2ccccc2)nc2c1c(=O)[nH]c(=O)n2C	2	.	.	-5	9	-52
O=C1[C@H]2[C@@H](c3ccc(F)cc3)N3C(=O)N(c4cccc(Br)c4)C(=O)[C@@]3(Cc3ccc(Cl)cc3)[C@H]2C(=O)N1C1CCCCC1	0	2	6	-8	-5	59*
COc1ccc(OC)c2sc(N(CCCN(C)C)C(=O)CCS(=O)(=O)c3ccccc3)nc12	31*	1	-1	-9	0	27
CCCNC(=O)N(C)C[C@H]1Oc2cc(-c3cccnc3)ccc2S(=O)(=O)N([C@H](C)CO)C[C@H]1C	.	.	.	.	.	-1[16.7 µM]
C[C@H]1CN([C@@H](C)CO)C(=O)Cc2cc(NC(=O)Cc3ccccc3)ccc2O[C@H]1CN(C)S(=O)(=O)c1ccccc1	.	.	.	.	.	73*[16.7 µM]
COc1ccccc1C#Cc1cnc2c(c1)C(=O)N([C@H](C)CO)C[C@@H](C)[C@H](CN(C)C(=O)CN(C)C)O2	.	.	.	.	.	7[16.7 µM]
COc1ccc(-c2cnc3c(c2)C(=O)N([C@H](C)CO)C[C@H](C)[C@H](CN(C)C(=O)NC2CCCC2)O3)cc1	.	.	.	.	.	-7[16.7 µM]
CN(CC(=O)Nc1cccc(F)c1)C(=O)c1ccc(N2CCOCC2)c([N+](=O)[O-])c1	-1	-2	3	-2	9	14
O=C(C[C@H]1C[C@H]2c3cc(NC(=O)Nc4ccc(C(F)(F)F)cc4)ccc3O[C@H]2[C@H](CO)O1)NCc1cc(F)ccc1F	.	.	.	.	.	1[16.7 µM]
CCOc1ccc(N(CC(=O)NCCSCc2ccc(Cl)cc2)S(C)(=O)=O)cc1	7	-2	3	-4	11	80*
CCCC[C@H](CN(N=O)[C@@H](Cc1ccccc1)CN(C)N=O)N(CCc1ccccc1)N=O	3	3	1	-6	-32	88*
C[C@@H]1CN([C@H](C)CO)C(=O)c2cccc(NC(=O)c3cnccn3)c2O[C@H]1CN(C)S(=O)(=O)c1ccc(F)cc1	.	.	.	.	.	-4[16.7 µM]
O=C1/C(=C/c2cccc([N+](=O)[O-])c2)CSc2ccc(Cl)cc21	3	0	2	-3	-15	61*
CC(=O)CSc1nnc(-c2ccc3c(c2)OCO3)o1	1	0	1	-5	-120	-47
CC1CN(c2sc(S(C)(=O)=O)nc2S(=O)(=O)c2ccc(Cl)cc2)CC(C)O1 (stereo not drawn)	1	13*	-4	3	-2	7
CCOC(=O)c1cc2c(C)n(-c3ccc(OCC)cc3)c(C)c2ccc1=O	2	-5	-1	-3	-1	61*
CN(C[C@H](Cc1ccccc1)N(C[C@H](Cc1ccccc1)N(CCc1cc(C(F)(F)F)cc(C(F)(F)F)c1)N=O)N=O)N=O	-1	-4	1	-3	20	56*
CCN(CC)c1ccc2nc3ccccc3[n+](CC)c2c1	-6	-3	-124	.	-21	.
Nc1c(Cl)cc2c(c1Oc1ccccc1)C(=O)c1ccccc1C2=O	8	4	-1	-1	-14	125*
C[C@H](CO)N1C[C@H](C)[C@H](CN(C)C(=O)NC2CCCCC2)OCCCC[C@H](C)Oc2ccc(NC(=O)NC3CCCCC3)cc2C1=O	.	.	.	.	.	-7[16.7 µM]
CCOC(=O)c1sc2nc3c(SCCC(=O)O)cc(C(=O)c4cc(OC)ccc4O)cn3c(=O)c2c1C	4	6	.	-1	-68	72*
